Measurements of several laboratories.
Compare with care: the assays were run in different laboratories.
Organism: Staphylococcus aureus
Effect on: microbial growth

| SMILES | assay | test system | setting | MIC |
| --- | --- | --- | --- | --- |
| CC(C)Oc1c(NC(=O)c2ccc(NC(=O)[C@H](CC(N)=O)NC(=O)c3ccc(NC(=O)c4ccc(C#N)cc4)cc3)cc2)ccc(C(=O)Nc2cccc(C(=O)O)c2)c1O |  | ATCC29213 |  | 2 µg/mL |
| O=C(O)CN1C(=O)/C(=C/c2ccc(-c3ccc(N(c4ccccc4)c4ccccc4)cc3)c3ccccc23)SC1=S | broth dilution | ATCC25923 |  | 1000 µg/mL |
| Cc1ccc(C)n1-c1ccc(C(=O)NNC=O)cc1 | broth dilution | ATCC11632 | 18 h | 16 µg/mL |
| CC(C)Oc1c(NC(=O)c2ccc(NC(=O)[C@H](CC(N)=O)NC(=O)c3ccc(NC(=O)c4ccc([N+](=O)[O-])c5cccnc45)cc3)cc2)ccc(C(=O)Nc2ccc(C(=O)O)cc2)c1O |  | ATCC29213 |  | > 64 µg/mL |
| Cc1ccc2nc(-c3ccc(F)cc3)[nH]c2c1 | broth dilution | ATCC29213 MSSA |  | 64 µg/mL |
| O=C(Nc1ccc(Nc2ccccc2)cc1)Nc1ccc(Cl)c(C(F)(F)F)c1 |  | NCTC8325 | 24 h | 3 µM |
| O=C1NC(=S)S/C1=C\c1ccc(-c2ccc(N(c3ccccc3)c3ccccc3)cc2)cc1 | broth dilution | ATCC25923 |  | 250 µg/mL |
| COc1cccc2cc(-c3nc([C@H]4CC[C@H](C(=O)O)CC4)n4ncnc(N)c34)[nH]c12 |  | NCTC8325 |  | > 30 µM |
| O=C(O)CN1C(=O)/C(=C/c2ccc(-c3ccc(N(c4ccccc4)c4ccccc4)cc3)cc2)SC1=S | broth dilution | ATCC6538 |  | 3.9 µg/mL |
| Nc1c(C(=O)Nc2ccc(C3=NCCN3)cc2)cccc1C(=O)Nc1ccc(C2=NCCN2)cc1 |  |  |  | > 64 µg/mL |
| O=C(O)c1cn(C2CC2)c2cc(N3CCNCC3)c(F)cc2c1=O | broth dilution | ATCC43300 |  | 0.24 µg/mL |
| N#C/C(=C\c1ccc(O)c(O)c1)C(=O)NCc1ccccc1 |  | NCTC8325 |  | > 30 µM |
| CC1=NN(CNc2ccc(C(=O)O)cc2)C(=O)C1=NNn1c(-c2ccccc2)nc2ccccc2c1=O | broth dilution |  | 24 h | 50.5 µM |
| CN(C)[C@@H]1C(O)=C(C(N)=O)C(=O)[C@@]2(O)C(O)=C3C(=O)c4c(O)cccc4[C@@](C)(O)[C@H]3C[C@@H]12 |  | 156 | clinical isolate | 0.15 µM |
| CC(C)CC(=O)Nc1n[nH]c2c1CN(C(=O)C1CCN(C)CC1)C2(C)C |  | NCTC8325 |  | > 30 µM |
| C/C=C(\C)c1cc(OC(=O)c2c(O)c(C)c(O)c(Cl)c2/C(C)=C/C)c(C)c(O)c1C(=O)O | broth dilution | CCARM3090 |  | 64 µg/mL |
| Clc1ccc(-c2nc3ccccc3n2Cc2ccccc2)cc1Cl | broth dilution | ATCC29213 MSSA |  | 8 µg/mL |
| CC(C)(O/N=C(\C(=O)N[C@@H]1C(=O)N2C(C(=O)[O-])=C(C[n+]3ccccc3)CS[C@H]12)c1csc(N)n1)C(=O)O | broth dilution | ATCC25923 | 18 h | 1 µg/mL |
| CSc1nc(Cl)cc(Sc2nnc(-c3cc(C(F)(F)F)cc(C(F)(F)F)c3)[nH]2)n1 |  | 83254 |  | 2.1 µM |
| COc1ccc(-c2nc3ccccc3n2Cc2ccccc2)cc1OC | broth dilution | ATCC29213 MSSA |  | 4 µg/mL |
| CC(C)Oc1c(NC(=O)c2ccc(NC(=O)[C@H](CC(N)=O)NC(=O)c3ccc(NC(=O)c4ccc(NC(=O)c5ccc([N+](=O)[O-])cc5)cc4)cc3)cc2)ccc(C(=O)Nc2ccc(C(=O)O)cc2)c1O |  | ATCC29213 |  | > 64 µg/mL |

| SMILES | assay | test system | setting | MIC |
| --- | --- | --- | --- | --- |
| C/C=C(\C)c1cc(O)c(C)c(OC(=O)c2c(C)cc(O)c(Cl)c2O)c1 | broth dilution | CCARM3090 |  | 8 µg/mL |
| O=C(CCc1ccc(O)c(O)c1)NCCCCCCCC[P+](c1ccccc1)(c1ccccc1)c1ccccc1.[Br-] | broth dilution | ATCC43300 MRSA | 18 h | > 32 µg/mL |
| CSc1ccc(/C=C/c2cc(/C=C3\Sc4ccccc4N3CCCN3CCCC3)c3ccccc3[n+]2C)cc1.[I-] | broth dilution | ATCCBAA44 |  | 32 µg/mL |
| CC(=O)NC[C@H]1CN(c2ccc(N3CCOCC3)c(F)c2)C(=O)O1 |  |  | clinical isolate | 1.56 µg/mL |
| Cc1ccc(NC(=O)Nc2ccc3c(c2)OC(F)(F)O3)cc1 |  | NCTC8325 |  | > 100 µM |
| O=C1NC(=O)C(Cc2ccc(O)cc2)S1 (centres unmarked) |  |  |  | > 128 µg/mL |
| CN[C@H](CC(C)C)C(=O)N[C@H]1C(=O)N[C@@H](CC(N)=O)C(=O)N[C@H]2C(=O)N[C@H]3C(=O)N[C@H](C(=O)N[C@H](C(=O)O)c4cc(O)cc(O)c4-c4cc3ccc4O)[C@H](O)c3ccc(c(Cl)c3)Oc3cc2cc(c3O[C@@H]2O[C@H](CO)[C@@H](O)[C@H](O)[C@H]2O[C@H]2C[C@](C)(N)[C@H](O)[C@H](C)O2)Oc2ccc(cc2Cl)[C@H]1O | broth dilution | MRSA |  | 0.5 µg/mL |
| CCCCCCC#Cc1cncc(-c2nnc(SCc3ccc(Cl)c(F)c3)n2C)c1 |  | MRSA | drug-resistant strain | ≥ 20 µg/mL |
| CC(=O)c1c(C)c2cnc(Nc3ccc(N4CCNCC4)cn3)nc2n(C2CCCC2)c1=O |  | NCTC8325 |  | > 30 µM |
| Cc1ccc2nc(-c3ccc(Cl)cc3)[nH]c2c1 | broth dilution | ATCC29213 MSSA |  | 256 µg/mL |
| C=CCOc1c(C)c(O)c(C(=O)/C=C/c2ccccc2)c(OC)c1C | broth dilution | ATCC25923 |  | > 5000 µg/mL |
| CC(C)Oc1c(NC(=O)c2ccc(NC(=O)[C@H](CC(N)=O)NC(=O)c3ccc(NC(=O)c4ccc(C#N)cc4)cc3)cc2)ccc(C(=O)N[C@@H]2CONC2=O)c1O |  | ATCC29213 |  | > 64 µg/mL |
| COc1c(C)c(OC(=O)c2ccccc2)c(C)c(O)c1C(=O)/C=C/c1ccccc1 | broth dilution | ATCC25923 |  | 5000 µg/mL |
| O=C(Nc1ccc(Cl)c(C(F)(F)F)c1)Nc1cccc2c1OC(F)(F)O2 |  | NCTC8325 |  | 0.5 µM |
| CC1(C)S[C@@H]2[C@H](NC(=O)[C@H](N)c3ccccc3)C(=O)N2[C@H]1C(=O)O | broth dilution | MRSA |  | 32 µg/mL |
| C[C@@H]1[C@H](O)[C@@H](C)/C=C/C=C/C=C/C=C/C=C/C=C/C=C/[C@H](O[C@@H]2O[C@H](C)[C@@H](O)[C@H](N)[C@@H]2O)C[C@@H]2O[C@](O)(C[C@@H](O)C[C@@H](O)[C@H](O)CC[C@@H](O)C[C@@H](O)CC(=O)O[C@H]1C)C[C@H](O)[C@H]2C(=O)O | broth dilution | MB2865 |  | > 128 µg/mL |
| COc1cccc(-c2nc3ccc(C)cc3[nH]2)c1 | broth dilution | ATCC29213 MSSA |  | 128 µg/mL |
| Brc1cccc(NCc2ccc(Oc3ccccn3)cc2)c1 |  |  |  | > 3.1 µg/mL |
| Cc1ccc2nc(-c3ccccc3O)[nH]c2c1 | broth dilution | ATCC29213 MSSA |  | 128 µg/mL |
| CNC(=O)c1ccccc1Sc1ccc2c(/C=C/c3ccccn3)n[nH]c2c1 |  | NCTC8325 |  | > 30 µM |
